Measurements published in ChEMBL document CHEMBL4400539, “Discovery of a Novel Chemotype of Histone Lysine Methyltransferase EHMT1/2 (GLP/G9a) Inhibitors: Rational Design, Synthesis, Biological Evaluation, and Co-crystal Structure” (J Med Chem, 2019).
Calls of active or inactive are those of the source. No cut-off for these calls is given here.

Columns and labels:
[1] = biological target: T1, Histone-lysine N-methyltransferase EHMT2 (Homo sapiens) (UniProt Q96KQ7); assay: Inhibition of recombinant human G9a at 10 uM using biotinylated-Histone H3 peptide (1 to 21 residues) after 30 mins by AlphaLISA assay relative to control
T1 sequence (whole entry): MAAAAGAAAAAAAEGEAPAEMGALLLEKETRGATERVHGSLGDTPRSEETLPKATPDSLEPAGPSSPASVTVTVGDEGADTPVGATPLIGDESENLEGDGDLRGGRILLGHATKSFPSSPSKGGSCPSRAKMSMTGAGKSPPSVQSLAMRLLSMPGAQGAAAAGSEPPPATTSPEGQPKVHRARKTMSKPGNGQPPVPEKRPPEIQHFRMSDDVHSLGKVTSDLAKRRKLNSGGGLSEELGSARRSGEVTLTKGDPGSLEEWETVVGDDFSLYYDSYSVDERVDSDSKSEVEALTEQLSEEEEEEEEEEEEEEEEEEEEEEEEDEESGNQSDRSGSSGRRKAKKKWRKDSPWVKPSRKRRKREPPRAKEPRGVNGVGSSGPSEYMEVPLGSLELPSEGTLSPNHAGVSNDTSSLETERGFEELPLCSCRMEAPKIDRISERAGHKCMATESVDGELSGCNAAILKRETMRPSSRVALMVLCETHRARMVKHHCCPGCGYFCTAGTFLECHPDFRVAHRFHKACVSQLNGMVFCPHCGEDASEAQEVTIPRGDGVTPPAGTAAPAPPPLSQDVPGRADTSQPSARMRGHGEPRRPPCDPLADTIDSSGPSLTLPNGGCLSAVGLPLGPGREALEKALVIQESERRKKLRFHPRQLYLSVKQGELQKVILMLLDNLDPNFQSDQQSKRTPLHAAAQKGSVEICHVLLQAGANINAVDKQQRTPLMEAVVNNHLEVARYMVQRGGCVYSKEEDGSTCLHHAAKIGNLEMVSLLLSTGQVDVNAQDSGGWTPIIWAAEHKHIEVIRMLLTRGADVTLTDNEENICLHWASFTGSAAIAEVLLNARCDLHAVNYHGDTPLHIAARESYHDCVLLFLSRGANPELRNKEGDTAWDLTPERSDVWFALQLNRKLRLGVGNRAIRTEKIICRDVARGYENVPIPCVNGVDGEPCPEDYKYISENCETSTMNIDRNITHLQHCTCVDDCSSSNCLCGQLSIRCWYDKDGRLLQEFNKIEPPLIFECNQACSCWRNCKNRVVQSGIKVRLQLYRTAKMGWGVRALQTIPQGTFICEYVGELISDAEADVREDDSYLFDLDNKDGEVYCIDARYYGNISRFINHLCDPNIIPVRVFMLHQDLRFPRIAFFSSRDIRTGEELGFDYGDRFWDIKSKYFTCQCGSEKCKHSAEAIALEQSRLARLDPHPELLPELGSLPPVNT
Procedure, shortened: (§1)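 G9a AlphaLISA at fixed 10 or 25 μM compound: human recombinant G9a 1 nM, 30 min preincubation, then biotinylated H3(1–21) 100 nM plus SAM 15 μM for 30 min at room temperature, pH 8.8 Tris buffer with 0.01% Tween-20; anti-H3K9me2 acceptor and streptavidin donor beads; percent of DMSO control.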

[2] = biological target: T1, Histone-lysine N-methyltransferase EHMT2 (Homo sapiens); assay: Inhibition of recombinant human G9a at 25 uM using biotinylated-Histone H3 peptide (1 to 21 residues) after 30 mins by AlphaLISA assay relative to control; procedure, shortened: as §1
[3] = biological target: Protein arginine N-methyltransferase 3 (Homo sapiens) (UniProt O60678); assay: Inhibition of recombinant human PRMT3 at 10 to 25 uM using biotinylated-Histone H4 peptide (1 to 21 residues) as substrate preincubated for 30 mins followed by substrate addition and measured after 60 mins in presence of SAM by AlphaLISA assay relative to control
Procedure, shortened: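 Biotinylated H4(1–21) peptide plus SAM then added for 60 min: PRMT1 0.9 nM, peptide 100 nM, SAM 2 μM; PRMT3 23 nM, peptide 50 nM, SAM 10 μM. Anti-H4R3me AlphaLISA; 10 and 25 μM; three experiments, mean ± SD.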

MCF7 = assay: Cytotoxicity against human MCF7 cells assessed as reduction in cell viability at 0.05 to 50 uM after 24 hrs by MTT assay; format: cell-based; conditions: mcf7, 24 h
Procedure, shortened: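 MCF-7, MDA-MB-231 and U-343 cells exposed 24, 48 and 72 h to 0.05, 0.5, 5 and 50 μM compound; viability by MTT reduction to formazan versus vehicle; mean ± SD of at least three independent experiments.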

[4] = biological target: T1, Histone-lysine N-methyltransferase EHMT2 (Homo sapiens)
[5] = biological target: T2, Histone-lysine N-methyltransferase EHMT2 (Homo sapiens, UniProt Q96KQ7); assay: Competitive inhibition of recombinant human G9a using biotinylated-Histone H3 peptide (1 to 21 residues) as substrate at varying concentration after 30 mins in presence SAM by Lineweaver-Burk plot analysis
T2 sequence (Q96KQ7 whole entry): T1 sequence (whole entry)

Chain of Protein arginine N-methyltransferase 3 (Homo sapiens) (O60678 2-531 limits assumed): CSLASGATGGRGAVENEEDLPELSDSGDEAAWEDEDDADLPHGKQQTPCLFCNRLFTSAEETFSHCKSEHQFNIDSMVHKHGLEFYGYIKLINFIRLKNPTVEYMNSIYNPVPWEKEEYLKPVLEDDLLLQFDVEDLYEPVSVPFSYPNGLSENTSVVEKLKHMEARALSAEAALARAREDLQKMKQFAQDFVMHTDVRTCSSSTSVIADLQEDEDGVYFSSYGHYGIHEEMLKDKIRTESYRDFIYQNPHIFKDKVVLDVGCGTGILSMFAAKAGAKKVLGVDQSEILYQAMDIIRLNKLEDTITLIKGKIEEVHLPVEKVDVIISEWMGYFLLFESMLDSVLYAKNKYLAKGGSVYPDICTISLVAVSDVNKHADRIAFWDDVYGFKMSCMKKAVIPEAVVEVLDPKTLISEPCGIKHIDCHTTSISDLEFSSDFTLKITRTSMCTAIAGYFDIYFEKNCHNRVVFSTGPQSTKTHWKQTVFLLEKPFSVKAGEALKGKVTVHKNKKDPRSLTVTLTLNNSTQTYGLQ

In the case of `COc1cc2c(cc1OCCCN1CCCC1)N=C(C1CCCCC1)CN=C2NC1CCN(C(C)C)CC1`, the inhibition [1] is reported as 97%, the inhibition [2] is reported as 98% and the inhibition [3] is reported as “inactive”. The Activity (MCF7) was “Non-Toxic”, the Ka [4] was 550 and the Ki [5] was 13.8 nM.
